The source made the active and inactive calls. The rule behind the calls is not given here.
How the values were obtained:
L6 [1] = assay: Stimulation of [3H]2-deoxyglucose uptake in rat L6 cells incubated for 16 hrs by scintillation counting method; format: functional, cell-based
How it was run: (§1)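 L6 myotubes incubated with the compound […]; insulin at 100 nM for 20 min served as the positive control. Uptake of ³H-2-deoxyglucose measured and expressed as fold stimulation relative to the control condition.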

[2] = molecular target: T1, Tyrosine-protein phosphatase non-receptor type 1 (Homo sapiens) (UniProt P18031); assay: Inhibition of human recombinant PTP1B using IR5 insulin receptor-beta (1142 to 1153 residues, pY1146) substrate BY Malachite green dye based assay
T1 sequence (whole entry): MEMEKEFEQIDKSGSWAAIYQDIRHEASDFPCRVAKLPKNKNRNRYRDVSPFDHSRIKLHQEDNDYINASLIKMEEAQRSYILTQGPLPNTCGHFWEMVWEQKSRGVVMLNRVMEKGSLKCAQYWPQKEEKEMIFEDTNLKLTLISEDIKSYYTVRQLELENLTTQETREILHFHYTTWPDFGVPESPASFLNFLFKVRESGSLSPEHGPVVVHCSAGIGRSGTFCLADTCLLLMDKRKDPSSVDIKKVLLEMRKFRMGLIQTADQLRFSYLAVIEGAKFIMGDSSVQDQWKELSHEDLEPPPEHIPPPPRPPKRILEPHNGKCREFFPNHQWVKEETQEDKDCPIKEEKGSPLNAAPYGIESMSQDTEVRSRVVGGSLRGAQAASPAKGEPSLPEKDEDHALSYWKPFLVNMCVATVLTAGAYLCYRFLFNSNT

Mus musculus [3] = assay: Antihyperglycemic activity in db/db mouse assessed as reduction in cholesterol level at 10 mg/kg, po qd for 15 days; format: functional; design: scale not given: the % may be the effect or the level left
How it was run: (§2)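 db/db mice given 3, 10 or 30 mg/kg orally once a day for 15 consecutive days, alongside vehicle controls. Serum triglyceride, total cholesterol, HDL-C and insulin measured, along with fasting blood glucose. Expressed as mean % change in 5 animals per group versus control.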

Mus musculus [4] = assay: Antihyperglycemic activity in db/db mouse assessed as reduction in fasting blood glucose level at 3 mg/kg, po qd for 15 days; format: functional; design: scale not given: the % may be the effect or the level left; how it was run: as §2
L6 [5] = assay: Stimulation of [3H]2-deoxyglucose uptake in rat L6 cells at 10 uM incubated for 16 hrs by scintillation counting method relative to untreated control; format: functional; how it was run: as §1
L6 [6] = assay: Stimulation of [3H]2-deoxyglucose uptake in rat L6 cells at 2.5 uM incubated for 16 hrs by scintillation counting method; format: functional, cell-based; how it was run: as §1
Rattus norvegicus [7] = assay: Antihyperglycemic activity in Sprague-Dawley rat model of STZ-induced diabetes assessed as improvement on glucose tolerance at 100 mg/kg, po dosed 30 mins before sucrose load and measured after 5 hrs post sucrose load by glucometry; format: functional
How it was run: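 Sucrose-challenged streptozotocin-induced diabetic rats, single oral dose of 100 mg/kg b.wt. Blood glucose profile followed after sucrose load, and glucose AUC taken over 0–24 h. Percent improvement in glucose tolerance calculated at 5 h post sucrose load. Values are mean % change in 5 animals per group, compared with control.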

Mus musculus [8] = assay: Antihyperglycemic activity in db/db mouse assessed as improvement on glucose tolerance by measuring blood glucose AUC level at 3 to 30 mg/kg, po qd for 10 days by oral glucose tolerance test; format: functional, organism-based
How it was run: (§3)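 db/db mice dosed orally once daily for 15 consecutive days at 3, 10 or 30 mg/kg, with vehicle controls and pioglitazone at 10 mg/kg. Oral glucose tolerance tests on day 10 and day 15. Overall improvement in glucose tolerance calculated against vehicle control. Mean % change in 5 animals per group.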

[9] = molecular target: T2, Tyrosine-protein phosphatase non-receptor type 1 (Rattus norvegicus) (UniProt P20417); assay: Inhibition of PTP1B in rat L6 cells assessed as increase in insulin-stimulated GSK3beta Ser9 phosphorylation at 10 to 25 uM pre-incubated for 16 hrs before insulin stimulation for 10 mins by Western blot method; format: cell-based
T2 sequence (whole entry): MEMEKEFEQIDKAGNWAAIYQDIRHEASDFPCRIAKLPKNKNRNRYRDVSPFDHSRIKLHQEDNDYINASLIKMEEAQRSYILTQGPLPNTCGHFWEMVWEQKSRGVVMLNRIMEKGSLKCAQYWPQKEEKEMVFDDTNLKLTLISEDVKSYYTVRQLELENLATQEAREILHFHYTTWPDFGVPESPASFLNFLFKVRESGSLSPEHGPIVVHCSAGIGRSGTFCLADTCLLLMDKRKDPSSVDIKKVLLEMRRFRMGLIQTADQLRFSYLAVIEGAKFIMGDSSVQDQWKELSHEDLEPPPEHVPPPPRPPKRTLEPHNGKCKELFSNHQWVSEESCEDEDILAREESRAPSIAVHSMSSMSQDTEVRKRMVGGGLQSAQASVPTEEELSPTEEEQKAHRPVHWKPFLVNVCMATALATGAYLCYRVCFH
How it was run: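 L6 myotubes treated for 16 h with the compound at the indicated concentrations, then stimulated with insulin (100 nM) for 10 min. Cells lysed and analysed by western blot. Densitometry of p-IRS-1, p-AKT and p-GSK, each relative to its total form. Compared with control and with insulin-treated control.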

Mus musculus [10] = assay: Antihyperglycemic activity in db/db mouse assessed as improvement on glucose tolerance by measuring blood glucose AUC level at 3 to 30 mg/kg, po qd for 15 days by oral glucose tolerance test; format: functional, organism-based; how it was run: as §3
Mus musculus [11] = assay: Antihyperglycemic activity in db/db mouse assessed as reduction in fasting blood glucose level at 3 to 30 mg/kg, po qd for 15 days; format: functional, organism-based; how it was run: as §2
Mus musculus [12] = assay: Antihyperglycemic activity in db/db mouse assessed as improvement on glucose tolerance by measuring blood glucose AUC level at 30 mg/kg, po qd for 10 days by oral glucose tolerance test; format: functional; how it was run: as §3
Mus musculus [13] = assay: Antihyperglycemic activity in db/db mouse assessed as reduction in blood glucose level at 3 to 30 mg/kg, po qd for 15 days by oral glucose tolerance test; format: functional, organism-based
How it was run: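 Type 2 diabetic db/db mice dosed orally once a day for 15 days at 3, 10 or 30 mg/kg, with pioglitazone at 10 mg/kg as standard. Blood glucose measured daily and profile compared with vehicle-treated animals. Mean % change in 5 animals per group.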

Mus musculus [14] = assay: Antihyperglycemic activity in db/db mouse assessed as improvement on glucose tolerance by measuring blood glucose AUC level at 10 mg/kg, po qd for 10 days by oral glucose tolerance test; format: functional; how it was run: as §3
HepG2 = assay: Inhibition of glucagon-mediated glucose release in human HepG2 cells at 10 uM incubated for 24 hrs by Amplex red glucose/glucose oxidase assay; format: functional, cell-based
Mus musculus [15] = assay: Antihyperglycemic activity in db/db mouse assessed as reduction in fasting blood glucose level at 30 mg/kg, po qd for 15 days; format: functional; design: scale not given: the % may be the effect or the level left; how it was run: as §2
Mus musculus [16] = assay: Antihyperglycemic activity in db/db mouse assessed as improvement on glucose tolerance by measuring blood glucose AUC level at 3 mg/kg, po qd for 15 days by oral glucose tolerance test; format: functional; how it was run: as §3
Mus musculus [17] = assay: Antihyperglycemic activity in db/db mouse assessed as reduction in triglyceride level at 3 mg/kg, po qd for 15 days; format: functional; design: scale not given: the % may be the effect or the level left; how it was run: as §2
Mus musculus [18] = assay: Antihyperglycemic activity in db/db mouse assessed as reduction in cholesterol level at 30 mg/kg, po qd for 15 days; format: functional; design: scale not given: the % may be the effect or the level left; how it was run: as §2
Mus musculus [19] = assay: Antihyperglycemic activity in db/db mouse assessed as reduction in insulin level at 3 mg/kg, po qd for 15 days; format: functional; design: scale not given: the % may be the effect or the level left; how it was run: as §2
Rattus norvegicus [20] = assay: Antihyperglycemic activity in albino Wistar rat assessed as reduction in blodd glucose level at 100 mg/kg, po dosed 30 mins before sucrose load and measured 30 to 120 mins post sucrose injection by glucometry; format: functional, organism-based
How it was run: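 Normal albino rats given an oral sucrose load, with a single oral dose of 100 mg/kg b.wt. Blood glucose profile followed after the load, and glucose AUC taken over 0–2 h. Percent inhibition of the postprandial rise in blood glucose calculated against control. Mean % change in 5 animals per group.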

inhibition [2]: Dose-dependent effect
inhibition [9]: Active
SMILES: COC(=O)c1c(SC)cc(-c2ccc(C)cc2)c2c1-c1cn(-c3ccccc3)nc1CC2
Activity (L6 [1]): Dose-dependent effect
Activity (Mus musculus [3]): 15.3%
Activity (Mus musculus [4]): 10.1%
fold change (FC) (L6 [5]): 2
Activity (L6 [6]): Active
Activity (Rattus norvegicus [7]): 23.1%
Activity (Mus musculus [8]): Dose-dependent effect
Activity (Mus musculus [10]): Dose-dependent effect
Activity (Mus musculus [11]): Dose-dependent effect
Activity (Mus musculus [12]): 25.7%
Activity (Mus musculus [13]): Dose-dependent effect
Activity (Mus musculus [14]): 13.9%
inhibition (HepG2): Active
Activity (Mus musculus [15]): 31.9%
Activity (Mus musculus [16]): 13.2%
Activity (Mus musculus [17]): 8.98%
Activity (Mus musculus [18]): 22.7%
Activity (Mus musculus [19]): 6.57%
Activity (Rattus norvegicus [20]): Active
